ChEMBL document CHEMBL1132624, “Guanidine derivatives as combined thromboxane A2 receptor antagonists and synthase inhibitors” (J Med Chem, 1999)

Legend:
[1] = molecular target: T1, Thromboxane-A synthase (Homo sapiens, UniProt P24557); assay: In vitro activity on thromboxane A2 synthase inhibition in gel filtered human platelets.
T1 sequence (P24557 whole entry): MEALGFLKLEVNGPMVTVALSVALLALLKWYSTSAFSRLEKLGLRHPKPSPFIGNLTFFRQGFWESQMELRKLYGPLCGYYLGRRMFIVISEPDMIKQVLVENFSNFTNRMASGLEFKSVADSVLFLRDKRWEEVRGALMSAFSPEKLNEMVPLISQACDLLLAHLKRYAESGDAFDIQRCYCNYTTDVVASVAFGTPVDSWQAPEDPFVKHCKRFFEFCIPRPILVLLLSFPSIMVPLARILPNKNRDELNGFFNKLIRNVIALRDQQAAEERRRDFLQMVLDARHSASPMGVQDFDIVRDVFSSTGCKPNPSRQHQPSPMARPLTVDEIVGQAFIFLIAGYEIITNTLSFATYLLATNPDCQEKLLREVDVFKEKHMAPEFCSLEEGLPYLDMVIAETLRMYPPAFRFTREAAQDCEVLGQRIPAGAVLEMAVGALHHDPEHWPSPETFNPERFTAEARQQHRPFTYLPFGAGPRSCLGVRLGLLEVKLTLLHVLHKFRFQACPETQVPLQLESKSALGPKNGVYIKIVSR

[2] = molecular target: T2, Thromboxane A2 receptor (Homo sapiens, UniProt P21731); assay: In vitro activity on thromboxane A2 receptor antagonism in gel filtered human platelets.; assay type: functional
T2 sequence (P21731 whole entry): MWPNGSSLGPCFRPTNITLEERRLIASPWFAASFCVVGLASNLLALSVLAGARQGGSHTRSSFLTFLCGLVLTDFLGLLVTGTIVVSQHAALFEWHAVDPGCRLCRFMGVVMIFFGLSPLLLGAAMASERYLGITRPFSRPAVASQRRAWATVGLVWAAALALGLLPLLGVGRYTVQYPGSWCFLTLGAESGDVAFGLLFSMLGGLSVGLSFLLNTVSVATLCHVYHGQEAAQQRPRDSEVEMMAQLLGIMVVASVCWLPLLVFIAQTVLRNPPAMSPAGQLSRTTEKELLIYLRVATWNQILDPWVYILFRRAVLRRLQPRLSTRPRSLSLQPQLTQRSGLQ
Method in brief: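 Human gel-filtered platelets; competitive displacement of the high-affinity radioligand ³H-SQ 29,548 from the PGH2/TXA2 receptor; IC50 from displacement. Run at least in duplicate.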

[3] = species: Homo sapiens; assay: In vitro activity expressed as EC50 for inhibition of collagen induced platelet aggregation.; assay type: functional

SMILES | IC50 [1] | IC50 [2] | EC50 [3]
CC(C)(C)/N=C(\NC#N)Nc1cccc(/C(=N/OCCCCC(=O)O)c2cccnc2)c1 | 230 nM | 510 nM | 17000 nM
CC(C)(C)/N=C(\NC#N)Nc1cccc(/C(=C\CCC(=O)O)c2cccnc2)c1 | 400 nM | 81 nM | 13000 nM
CC(C)(C)Nc1c(Nc2cccc(/C(=C\CCCC(=O)O)c3cccnc3)c2)c(=O)c1=O | 230 nM | 830 nM | 59000 nM
O=C(O)CCC/C=C(/c1cccnc1)c1cccc(N/C(=N\C2CCCC2)NC(=O)c2ccccc2)c1 | 4 nM | 110 nM | 16000 nM
O=C(O)CCC/C=C(/c1cccnc1)c1cccc(N/C(=C/[N+](=O)[O-])NC2CCCCC2)c1 | 310 nM | 440 nM | 15000 nM
CC(C)(C)/N=C(\NC#N)Nc1cccc(/C(=C\CCCCCC(=O)O)c2cccnc2)c1 | 5 nM | 77 nM | 1700 nM
CC(C)(C)/N=C(\NC#N)Nc1cccc(/C(=C\CCCCC(=O)O)c2cccnc2)c1 | 6 nM | 330 nM | 3700 nM
CC(C)C/N=C(/NC#N)Nc1cccc(/C(=C\CCCC(=O)O)c2cccnc2)c1 | 25 nM |  | 350 nM
CC(C)(C)NC(Nc1cccc(/C(=C\CCCC(=O)O)c2cccnc2)c1)=C(C#N)C#N |  | 3 nM | 120 nM
N#CN/C(=N/C1CCCC1)Nc1cccc(/C(=C\CCCC(=O)O)c2cccnc2)c1 |  |  | 500 nM
CC(C)(C)NC(=O)Nc1cccc(/C(=C\CCCC(=O)O)c2cccnc2)c1 | 40 nM | 1300 nM | 9000 nM
N#CN/C(=N/C1CC1)Nc1ccc(/C(=C\CCCC(=O)O)c2cccnc2)cc1 | 3900 nM | 21000 nM | 42000 nM
N/C(=N/C1CCCC1)Nc1cccc(/C(=C\CCCC(=O)O)c2cccnc2)c1 | 3900 nM | 1700 nM | 21000 nM
N#CN/C(=N/C12CC3CC(CC(C3)C1)C2)Nc1cccc(/C(=C\CCCC(=O)O)c2cccnc2)c1 | 3 nM | 83 nM | 500 nM
CN(C)CC/N=C(/NC#N)Nc1cccc(/C(=C\CCCC(=O)O)c2cccnc2)c1 | 2900 nM | 1000 nM | 6800 nM
CC(C)(C)/N=C(\Nc1cccc(/C(=C\CCCC(=O)O)c2cccnc2)c1)NS(=O)(=O)c1ccccc1 | 3 nM |  | 3300 nM

SMILES | IC50 [1] | IC50 [2] | EC50 [3]
C/N=C(/NC#N)Nc1cccc(/C(=C\CCCC(=O)O)c2cccnc2)c1 | 250 nM | 16 nM | 460 nM
CC(C)(C)/N=C(\NC#N)Nc1cccc(/C(=N\OCCCCC(=O)O)c2cccnc2)c1 | 5 nM | 310 nM | 5200 nM
CC(C)C/N=C(/NC(N)=O)Nc1cccc(/C(=C\CCCC(=O)O)c2cccnc2)c1 | 200 nM | 610 nM | 12000 nM
N#CN/C(=N/C1CCCCC1)Nc1ccc(/C(=C\CCCC(=O)O)c2cccnc2)cc1 |  |  | 31000 nM
CC(C)(C)/N=C(\Nc1cccc(/C(=C\CCCC(=O)O)c2cccnc2)c1)NS(C)(=O)=O | 25 nM | 330 nM | 6100 nM
CN(C)/C(=N/c1cccc(/C(=C\CCCC(=O)O)c2cccnc2)c1)NC#N | 26 nM | 120 nM | 1000 nM
CC(C)(C)/N=C(/S)Nc1cccc(/C(=C\CCCC(=O)O)c2cccnc2)c1 | 22 nM | 38 nM | 2000 nM
N#CN/C(=N/C1CCCCC1)Nc1cccc(/C(=C\CCCC(=O)O)c2cccnc2)c1 | 3 nM | 47 nM | 5800 nM
CC(C)CC/N=C(/NC#N)Nc1cccc(/C(=C\CCCC(=O)O)c2cccnc2)c1 |  |  | 690 nM
N#CN/C(=N/Cc1cccnc1)Nc1cccc(/C(=C\CCCC(=O)O)c2cccnc2)c1 | 320 nM | 130 nM | 6900 nM
CC(C)C/N=C(\Nc1cccc(/C(=C\CCCC(=O)O)c2cccnc2)c1)Nc1nn[nH]n1 | 930 nM | 300 nM | 22000 nM
N#CN/C(N)=N\c1cccc(/C(=C\CCCC(=O)O)c2cccnc2)c1 | 430 nM | 35 nM | 1000 nM
N#CN/C(=N/Cc1ccccc1)Nc1cccc(/C(=C\CCCC(=O)O)c2cccnc2)c1 | 11 nM | 32 nM | 1600 nM
CC(C)(C)/N=C(\NC#N)Nc1cccc(/C(=C/CCCC(=O)O)c2cccnc2)c1 |  | 2600 nM | 48000 nM
CC(C)(C)N/C(=N\C#N)Nc1cccc(/C(=C\CCCC(=O)O)c2cccnc2)c1 [TERBOGREL] |  |  | 310 nM
